The values that follow come from ChEMBL document CHEMBL4725282, “Discovery of a Conformationally Constrained Oxazolidinone with Improved Safety and Efficacy Profiles for the Treatment of Multidrug-Resistant Tuberculosis” (J Med Chem, 2020).

A short description of data set [1]: Toxicity in male Sprague-Dawley rat assessed as change in platelet count at 150 mg/kg/day, po administered for 4 weeks followed by 2 week recovery period (Rvb =1077 +/- 117 10^9/L). It counts as organism-based. The settings on record: in vivo, 672 h.
A short description of data set [2]: Toxicity in male Sprague-Dawley rat assessed as change in mean platelet volume at 150 mg/kg/day, po administered for 4 weeks followed by 2 week recovery period (Rvb =7.0 +/- 0.4 fL). It counts as organism-based. The settings on record: in vivo, 672 h.
A short description of data set [3]: Toxicity in female Sprague-Dawley rat assessed as mortality at 50 to 450 mg/kg/day, po administered for 4 weeks followed by 2 week recovery period. The settings on record: in vivo, 672 h, dose 50-450 mg/kg/day. It counts as organism-based. Put shortly: (§1)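 SD rats, 6-7 weeks old (96 in total), split into vehicle, 50, 150 and 450 mg/kg/day groups of 12 females and 12 males each, given oral doses once daily for 4 weeks, then 2 weeks of recovery. Mortality, body weight, food intake, eyes, urine and neuropsychic signs were observed. Organ and bone marrow histopathology was done on 8 rats per sex per group after the last dose and on the remaining 4 per sex after 14 days of recovery.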

A short description of data set [4]: Toxicity in female Sprague-Dawley rat assessed as change in platelet count at 50 mg/kg/day, po administered for 4 weeks followed by 2 week recovery period (Rvb =1051 +/- 122 10^9/L). The settings on record: in vivo, 672 h. The format is organism-based.
The nature of data set [5]: Toxicity in female Sprague-Dawley rat assessed as change in lymphocyte level at 150 mg/kg/day, po administered for 4 weeks followed by 2 week recovery period (Rvb =76.9 +/- 4.6 %). The format is organism-based. The settings on record: in vivo, 672 h.
The nature of data set [6]: Toxicity in female Sprague-Dawley rat assessed as effect on food consumption at 50 to 450 mg/kg/day, po administered for 4 weeks measured at 1 week interval. The settings on record: in vivo, 672 h, dose 50-450 mg/kg/day. The format is organism-based. Put shortly: as §1
The nature of data set [7]: Toxicity in female Sprague-Dawley rat assessed as change in reticulocyte level at 450 mg/kg/day, po administered for 4 weeks followed by 2 week recovery period (Rvb =2.85 +/- 0.53 %). It counts as organism-based. The settings on record: in vivo, 672 h.
Data set [8] can be described thus: Toxicity in female Sprague-Dawley rat assessed as change in platelet count at 450 mg/kg/day, po administered for 4 weeks followed by 2 week recovery period (Rvb =1051 +/- 122 10^9/L). It counts as organism-based. The settings on record: in vivo, 672 h.
The nature of data set [9]: Half life in Beagle dog hepatocytes at 2 uM by LC-MS/MS analysis. It counts as ADME, cell-based, Canis lupus familiaris, Hepatocyte. In short, it runs like this:
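Hepatocytes (male CD-1 mouse, male SD rat, male beagle dog, male cynomolgus monkey, pooled human), final 1 μM compound and 1 million cells/mL, made by mixing 2 μM compound with 2 million cells/mL. Incubated at 37 °C in a CO2 incubator; sampled at 0, 15, 30, 60, 90 and 120 min. Quenched with methanol/ACN containing 0.1% formic acid. Parent remaining measured by LC-MS/MS.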

Data set [10] in a line: Toxicity in male Sprague-Dawley rat assessed as change in red blood cell count at 450 mg/kg/day, po administered for 4 weeks followed by 2 week recovery period (Rvb =7.86 +/- 0.32 10^12/L). It counts as organism-based. The settings on record: in vivo, 672 h.
Data set [11] in a line: Toxicity in male Sprague-Dawley rat assessed as body weight loss at 50 to 450 mg/kg/day, po administered for 4 weeks measured at 1 week interval. The settings on record: in vivo, 672 h, dose 50-450 mg/kg/day. It counts as organism-based. In short, it runs like this: as §1
Data set [12] in a line: Genotoxicity in CHO-WBL cells assessed as chromosome aberration at 20 to 150 ug/ml incubated for 3 hrs followed by compound washout and measured after 17 hrs in absence of S9 fraction by Giemsa staining based. The settings on record: chinese hamster, dose 20-150 µg/ml. It counts as toxicity, cell-based, Cricetulus griseus. Put shortly:
(§2)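 CHO-WBL cells in McCoy's 5A with 10% FBS, seeded 20-24 h before treatment. Compound in DMSO, with or without serum-free S-9 mix. Treatment either 3 h, then HBSS wash and 17 h further culture, or 20 h; harvest at 20 h from treatment start. Colcemid 0.1 μg/mL for the final 2 h, hypotonic KCl, methanol:acetic acid fixation, Giemsa stain. 300 metaphases per concentration (150 per duplicate flask) scored.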

Data set [13] can be described thus: Toxicity in female Sprague-Dawley rat assessed as change in white blood cell count at 50 mg/kg/day, po administered for 4 weeks followed by 2 week recovery period (Rvb =3.61 +/- 0.75 10^9/L). The format is organism-based. The settings on record: in vivo, 672 h.
Data set [14] can be described thus: Genotoxicity in CHO-WBL cells assessed as chromosome aberration at 20 to 150 ug/ml incubated for 3 hrs followed by compound washout and measured after 17 hrs in presence of S9 fraction by Giemsa staining based. It counts as toxicity, subcellular, Cricetulus griseus. The settings on record: chinese hamster, s9, 3 h, dose 20-150 µg/ml. Put shortly:
as §2

Data set [15] can be described thus: Toxicity in male Sprague-Dawley rat assessed as change in hemoglobin count at 450 mg/kg/day, po administered for 4 weeks followed by 2 week recovery period (Rvb =144 +/- 5 g/L). The format is organism-based. The settings on record: in vivo, 672 h.
The nature of data set [16]: Stability in human liver microsome at 1 uM measured after 30 mins in absence of NADPH by LC-MS/MS analysis. The settings on record: liver microsomes, read-out: Stabilty. It counts as ADME. In short, it runs like this:
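Liver microsomes (male CD-1 mouse or pooled human), 1 mg/mL protein, compound 1 µM, 37°C with shaking. Started with 1 mM NADPH or run without cofactor. Quenched with ice-cold ACN/MeOH containing internal standard. Parent quantified by LC-MS/MS; 30 min concentration normalised to time zero.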
Background: Liver microsomes are vesicles of endoplasmic reticulum, rich in cytochrome P450 enzymes.

Structures are written as SMILES.

With `CC(=O)NC[C@@H]1OC(=O)N2c3cc(F)c(N4CCSCC4)cc3OC[C@@H]12`, the Activity in [1] is on record as 998 10^9/L; in data set [2], 7 fL; in data set [3], “Non-Toxic”; in data set [4] it was 1094 10^9/L; in data set [5] it was 83%; in data set [6], “Non-Toxic”. Further, the Activity in data set [7] is 2.93%; in [8], 735 10^9/L; in [10], 7.46 10^12/L; in [11], “Non-Toxic”; in [12], “Non-Toxic”; in [13], 4.2 10^9/L. Besides, the Activity entry in [14] was “Non-Toxic”; in data set [15] it was 139 g/L. For the same compound, in data set [9], the half-life (usually the time in which the quantity being followed falls by half) at 2 µM was 1.13 h. In addition, the remaining at 0.5 h, 1 µM in [16] is 81.5%.
